# An excerpt weighted towards active compounds, which were near 1.4% of everything screened.
# ABHD4 inh – ABHD4 inhibitors, primary screen, biochemical, fluorescence polarization, mouse | purified mABHD4, FP-Rh probe fluorescence polarization | inhibition, % at 8.92 µM | 370,000 compounds, 0.54% hits | AID 720543, 2013;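 active = inhibition exceeding the mean over every tested compound plus 3 SD, cut at about 30% in these data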;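 also: 0% = plate median of compound wells and 100% = S159A mutant with DMSO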
#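 Test system: mABHD4 protein | Buffer or medium: HEPES pH 7.0 buffer, 150 mM NaCl, 0.01% Pluronic F-127 | Probe or stimulus: FP-Rh fluorescent activity-based probe, added after compound pre-incubation | Timing: Pre-incubation 45 min, probe exposure 60 min, at 25 °C | Technique: Fluorescence polarization, excitation 525 nm, emission 598 nm, BODIPY TMR filters | Repeats: Single well per compound (singlicate)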
# HTRA1 inh – HTRA1 serine protease inhibitors, primary screen, biochemical, fluorescence polarization, HTS; Q92743; recombinant HTRA1, FP-rhodamine activity-based probe; inhibition, % at 5.96 µM; 340,000 compounds, 0.5% hits; AID 504803, 2011; in the data active = inhibition above about 36%;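 also: 0% = enzyme with DMSO and 100% = wells lacking enzyme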
# Target sequence (Q92743 whole entry, looked up): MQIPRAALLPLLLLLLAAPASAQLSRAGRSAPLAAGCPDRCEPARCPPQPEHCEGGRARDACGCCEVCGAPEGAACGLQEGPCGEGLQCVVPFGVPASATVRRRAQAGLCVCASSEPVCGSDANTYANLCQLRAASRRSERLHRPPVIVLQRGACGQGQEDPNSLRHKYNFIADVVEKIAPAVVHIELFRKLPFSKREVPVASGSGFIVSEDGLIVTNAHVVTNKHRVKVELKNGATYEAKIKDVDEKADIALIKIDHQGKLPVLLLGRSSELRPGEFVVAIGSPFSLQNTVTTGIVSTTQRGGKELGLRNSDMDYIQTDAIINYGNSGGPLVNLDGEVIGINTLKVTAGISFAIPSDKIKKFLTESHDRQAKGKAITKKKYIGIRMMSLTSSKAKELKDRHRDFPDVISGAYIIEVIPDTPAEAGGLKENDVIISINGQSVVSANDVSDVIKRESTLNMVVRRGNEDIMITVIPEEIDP
# SIAE primary – human SIAE inhibitors, primary screen, biochemical, fluorescence polarization, FP-Rh probe, 1536-well HTS. AID 1053197, 2014. SIAE FP-Rh probe binding. 370,000 compounds, 0.69% hits. Sialate O-acetylesterase (Homo sapiens), Q9HAT2. inhibition, % at 9.66 µM;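 active = inhibition above a cutoff: mean of compounds within the control limits plus 3 SD of those, cut at about 17% in these data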;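 also: 0% = plate median of compound wells and 100% = probe without SIAE protein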
# RBBP9 inh – human RBBP9 inhibitors, primary screen, biochemical, fluorescence polarization, FP-Rh probe, HTS; Serine hydrolase RBBP9 (Homo sapiens), O75884; recombinant RBBP9; inhibition, % at 7.94 µM; 220,000 compounds, 0.2% hits; AID 1515, 2009;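 active = inhibition above the campaign mean of all tested compounds plus 3 SD, cut at about 14% in these data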;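 also: plate controls were DMSO wells with RBBP9 for no effect and wells lacking RBBP9 protein for full effect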
#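 System: RBBP9 protein / Quantity: 2.5 µM RBBP9 dispensing solution, before mixing / Also added: Serine-hydrolase probe FP-Rh, 375 nM pre-mixing / Dosing: 7.94 µM single dose, 0.794% DMSO / Timing: enzyme-compound preincubation 30 min, then probe labeling 45 min, 25 °C / Signal: FP readout at 525/598 nm / Controls: DMSO-treated enzyme wells and wells lacking RBBP9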
# SIAE confirm – human SIAE inhibitors, retest, confirmation, biochemical, fluorescence polarization, FP-Rh probe, triplicate; 2,300 compounds, 13% hits; SIAE FP-Rh activity-based probe; inhibition, % at 9.66 µM; shares compounds with SIAE primary;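 active = mean inhibition of the replicates above the hit cutoff set in the primary screen, cut at about 17% in these data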;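 also: 0% = SIAE with DMSO and probe and 100% = probe without SIAE; inhibitors lower polarization as more probe stays unbound to SIAE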
# * = called active by the depositor; . = no result given.
SMILES,ABHD4 inh,HTRA1 inh,SIAE primary,RBBP9 inh,SIAE confirm
O=C(O)C1CCCN1C(=O)c1cccc(Cl)c1 (configuration not stated),-3,.,-3,.,.
COc1ccc2[nH]c(O)c(N=O)c2c1,10,9,26*,3,23*
COc1ccccc1NC(=S)N/N=C1\CC(C)(C)Oc2ccc(O)cc21,15,0,34*,2,12
O=[N+]([O-])c1ccc(O)c(/C=N/Nc2nc3ccccc3[nH]2)c1,29,12,19*,2,11
COC(=O)c1cc(S(=O)(=O)C(C)C)c(S(C)=O)s1 (configuration not stated),-4,2,-6,2,.
S=C(NCCNC(=S)Nc1ccccc1)Nc1ccccc1,-3,2,7,.,.
CC(=O)N1CCC2(CC1)C/C(=N\NC(=S)Nc1ccccc1C)c1cc(O)ccc1O2,15,10,18*,-6,7
N#CCC[C@@H]1CC[C@]2(CCCN(C(=O)c3ccno3)C2)O1,0,.,-4,.,.
Clc1ccc(C2Nc3cccc4cccc(c34)N2)cc1,7,3,1,.,.
COC(=O)C(NC(C)=O)(Nc1ccc(Br)cn1)C(F)(F)F (configuration not stated),-3,-1,-2,-6,.
O=Nc1c(O)[nH]c2ccc(F)cc12,12,15,23*,10,22*
COc1cc(/C=N/NC(=O)C2COc3ccccc3O2)ccc1O (configuration not stated),3,3,20*,-3,8
O=C(O)CCCn1cc(NC(=O)c2cc(F)c(F)cc2Cl)cn1,-1,1,-2,4,.
O=C(N[C@@H](Cc1cccnc1)C(=O)N1CCC[C@H]1C(=O)NCCc1ccccc1Cl)c1ccccc1,6,.,-3,.,.
Cc1ccc(-c2nc(Nc3cccc(O)c3)c3ccccc3n2)cc1,-55,-106,-30,.,.
Cc1c(C)n(C)c2ccc(C(=O)NCCCN3CCCC3)cc12,-3,0,2,.,.
CCOC(=O)c1[nH]c2ccc(Br)cc2c1NC(=O)CCN1CCN(C(=O)OCC)CC1,-7,-6,18*,0,0
O=C(Cc1c[nH]c2ccccc12)Nc1ccc(Nc2cccnc2)c(-c2ccc(Oc3ccccc3)cc2)c1,9,.,18*,.,6
Clc1ccc(/C=N/Nc2ncnc3ccccc23)cc1Cl,-2,2,27*,-5,-23
O=C(Nc1nncs1)c1c(F)c(F)c(F)c(F)c1F,6,-6,20*,-6,1
C=CCN1[C@H](C)COc2cc(F)ccc2S1(=O)=O,-3,.,-5,.,.
O=C(N/N=C/c1ccc(F)cc1)c1cc[n+]([O-])cc1,-5,8,3,.,.
Cc1ccc(OCC(O)CNC2CCCC2)cc1C (configuration not stated),4,1,8,.,.
CC(=O)NC12CC3CC(C1)CC(C(=O)N1CCN(S(=O)(=O)c4ccccc4C#N)CC1)(C3)C2,5,4,28*,.,-2
COc1ccc(C(=O)CCNc2ccc3c(c2)OCCO3)cc1,4,3,18*,-9,4
SMILES,ABHD4 inh,HTRA1 inh,SIAE primary,RBBP9 inh,SIAE confirm
COc1ccccc1CN1CCNC(=O)C1CC(=O)NCCCn1cccn1 (configuration not stated),4,-5,40*,-10,8
O=C(O)CCC(=O)Nc1nc(-c2ccccc2)cs1,0,6,19*,-4,4
CC(=O)Nc1ccc2[nH]c(C)cc(=O)c2c1,3,9,-2,1,.
Cc1ccc(N2C(=O)c3cccc4c(C(=O)O)ccc(c34)C2=O)cc1,-1,.,-4,6,.
CCc1nc2c(OCc3ccc(C(F)(F)F)cc3)cccn2c1N(C=O)Cc1ccc(OC)cc1,3,.,-7,.,.
CCCC[C@H](C(=O)N(CC)c1ccccc1)[C@@H](O)c1ccc(Cl)cc1,-8,.,-5,.,.
CCCCCCCCN1C(=O)[C@@H](CC(=O)N2CCN(C(=O)C3CC3)CC2)C[C@@]2(C(=O)OC)C1=C[C@H](C(C)(C)C)O[C@@H]2C,-6,.,3,.,.
COC(=O)c1cccc(NC(=O)Nc2ccc(Cl)cc2)c1,-18,.,19*,-11,-1
Oc1ccc(-c2nn[nH]n2)c2cccnc12,-1,.,4,.,.
Cn1cc(C(=O)N2CCc3ccccc32)cn1,2,7,184*,-3,1
CCN1C(=O)/C(=C2\SC(=S)N(CC3CCCO3)C2=O)c2ccccc21 (configuration not stated),.,.,.,-6,.
COc1ccc(OC)c2c1C(=O)c1ccccc1C2=O,17,.,24*,-6,10
CN(C)c1ccc(C2SCCN2C(=O)c2ccc([N+](=O)[O-])cc2)cc1 (configuration not stated),2,-1,19*,-8,4
CCN(CCO)CC1CCCC2CCCCC21 (configuration not stated),3,.,-2,.,.
CCN(CC)c1ccc(/C=N/NC(=O)c2nnn(-c3nonc3N)c2-c2ccc(C)cc2)cc1,1,1,25*,.,4
CC(C)(C)c1ccccc1NC(=O)COC(=O)CN1C(=O)NC2(CCCC2)C1=O,1,5,21*,.,4
COc1ccc(-c2csc(N3CCN(c4cc(C)nc5ccccc45)CC3)n2)cc1OC,8,-1,20*,3,7
O=C(Nc1ccc(N2CCCCC2)cc1)c1ccc([N+](=O)[O-])o1,11,16,19*,.,6
C[C@H](CO)N1C[C@H](C)[C@H](CN(C)C(=O)Nc2cccc3ccccc23)OCc2cnnn2CCCC1=O,0,10,4,.,.
O=C(N1CCCC1)n1c(Cc2ccccc2)nc2ccccc21,-1,-4,19*,6,2
Cc1ccc(S(=O)(=O)N2CCN(C(=O)CCC(=O)NCc3ccc(F)cc3)CC2)cc1,6,0,18*,0,2
COc1ccc(/C=N/NC(=O)CCN2CCN(c3ccccc3)CC2)c(OC)c1OC,-3,7,1,2,.
COC(=O)Cc1ccc(NC(=S)NCCSc2ccc(Cl)cc2)cc1,-3,-18,8,-9,.
C/C(=C\C(=O)c1ccccc1)Nc1ccc(N2CCOCC2)cc1,19,17,18*,0,-33
CC(C)Cn1c(SCC(=O)c2ccc(Cl)s2)nnc1-c1ccco1,3,-22,25*,-10,3
Cc1cccc(C)c1N1CCN(C(=O)Nc2ccc3c(c2)OCCO3)CC1,0,-13,-1,-5,.

# Screening data from PubChem.
